PMC10334013 (International Journal of Tryptophan Research : IJTR, 2023)

How the values were obtained:
[1] = molecular target: T1, human AHR (Homo sapiens, UniProt P35869); test: Human AHR-dependent luciferase reporter assay; type: cell-based; conditions: HepG2 40/6 luciferase reporter, 4 hours, normalized to 10 nM TCDD and VEH
T1 sequence (P35869 11-848): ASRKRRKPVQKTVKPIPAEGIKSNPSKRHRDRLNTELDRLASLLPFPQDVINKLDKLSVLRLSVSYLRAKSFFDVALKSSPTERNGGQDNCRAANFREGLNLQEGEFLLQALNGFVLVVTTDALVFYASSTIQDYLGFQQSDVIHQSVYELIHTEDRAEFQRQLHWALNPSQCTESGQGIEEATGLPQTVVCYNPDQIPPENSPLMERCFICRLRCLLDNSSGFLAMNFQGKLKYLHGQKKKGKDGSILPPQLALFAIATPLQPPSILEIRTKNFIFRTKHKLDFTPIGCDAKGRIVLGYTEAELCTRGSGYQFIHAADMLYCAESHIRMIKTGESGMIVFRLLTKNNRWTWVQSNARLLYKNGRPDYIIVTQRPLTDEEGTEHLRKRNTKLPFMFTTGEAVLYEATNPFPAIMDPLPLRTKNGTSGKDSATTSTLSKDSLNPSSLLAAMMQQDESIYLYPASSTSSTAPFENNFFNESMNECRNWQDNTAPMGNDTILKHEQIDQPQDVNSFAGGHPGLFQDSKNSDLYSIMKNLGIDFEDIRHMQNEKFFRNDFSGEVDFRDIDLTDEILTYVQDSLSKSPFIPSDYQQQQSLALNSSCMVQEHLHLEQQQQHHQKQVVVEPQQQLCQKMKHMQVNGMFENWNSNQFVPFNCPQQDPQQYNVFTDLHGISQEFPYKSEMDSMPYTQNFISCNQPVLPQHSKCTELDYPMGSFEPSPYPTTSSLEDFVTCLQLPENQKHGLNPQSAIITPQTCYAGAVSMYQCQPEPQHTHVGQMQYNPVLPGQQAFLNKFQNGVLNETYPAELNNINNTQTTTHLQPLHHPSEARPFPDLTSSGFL

[2] = system: IL1B; type: cell-based, human; conditions: FLS co-treated with 0.5 ng/mL IL1β, 24 hours; TCDD 10 nM
Method in brief: (§1)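 Primary human fibroblast-like synoviocytes from healthy donors, kept and treated in Synoviocyte Growth Medium. […] RNA was isolated and transcripts quantified by real-time qPCR relative to ACTB, normalised to TCDD (10 nM) and vehicle. Mean ± SEM; one-way ANOVA.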

[3] = system: EREG; type: cell-based, human; conditions: FLS co-treated with 0.5 ng/mL IL1β, 24 hours; TCDD 10 nM
Method in brief: as §1

[4] = system: AHR target gene, CYP1A1; test: CYP1A1 induction in Caco2 cells; type: cell-based, human; conditions: 4 hours, mean serum concentrations
[5] = system: mouse AHR; test: Mouse AHR-dependent luciferase reporter assay; type: cell-based; conditions: Hepa 1.1 cells, 4 hours, mean concentrations measured in mouse sera
Method in brief: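 Hepa 1.1 cells were grown in αMEM with 8% FBS and 1% penicillin-streptomycin, then seeded 24 h before treatment. […] Lysate luciferase was read by luminometer and compared with vehicle; one-way ANOVA.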

Compound | EC25 [1] [µM] | also measured
O=C(O)CCc1c[nH]c2ccccc12 [Indole-3-propionic acid, indole-3-propionic acid] | 19.2 | –
O=C(O)C(O)Cc1c[nH]c2ccccc12 (centres unmarked) [Indole-3-lactic acid, indole-3-lactic acid] | 25.9 | –
O=C(O)c1cc(=O)c2ccccc2[nH]1 [Kynurenic acid, kynurenic acid] | 0.0408 | –
Clc1cc2c(cc1Cl)Oc1cc(Cl)c(Cl)cc1O2 [TCDD, 2,3,7,8-tetrachlorodibenzo-p-dioxin] | – | induction in IL1B expression [2]: 192 fold; induction in EREG expression [3]: 27 fold
Nc1ccccc1C(=O)CC(N)C(=O)O (centres unmarked) [Kynurenine, kynurenine] | 1.76 | AHR activity (CYP1A1 transcripts by qPCR) versus vehicle [4]: significantly different from the vehicle treatment; induction of luciferase activity relative to the vehicle treatment [5]: ~ 6 fold
